Compounds with a hit are over-represented: about 3.7% of the library has one in this group of screens.
Kir21 inh: Kir2.1 (mouse) channel inhibition | P35561 | HEK293-Kir2.1, FluxOR thallium flux fluorescence; hits give low values | B-score at 10 µM | 0.85% of 310,000 active;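 active = fluorescence ratio B-score at or below minus 3 SD of library scores, with starting-brightness B-score within 2 SD, cut at about -4.2 in these data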;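 note: channel flux triggered by added potassium and thallium sulfate stimulus; B-score of peak minus minimum fluorescence over baseline after thallium stimulus; more negative B-score means stronger Kir2.1 block with less thallium influx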
Target sequence (P35561 whole entry, looked up): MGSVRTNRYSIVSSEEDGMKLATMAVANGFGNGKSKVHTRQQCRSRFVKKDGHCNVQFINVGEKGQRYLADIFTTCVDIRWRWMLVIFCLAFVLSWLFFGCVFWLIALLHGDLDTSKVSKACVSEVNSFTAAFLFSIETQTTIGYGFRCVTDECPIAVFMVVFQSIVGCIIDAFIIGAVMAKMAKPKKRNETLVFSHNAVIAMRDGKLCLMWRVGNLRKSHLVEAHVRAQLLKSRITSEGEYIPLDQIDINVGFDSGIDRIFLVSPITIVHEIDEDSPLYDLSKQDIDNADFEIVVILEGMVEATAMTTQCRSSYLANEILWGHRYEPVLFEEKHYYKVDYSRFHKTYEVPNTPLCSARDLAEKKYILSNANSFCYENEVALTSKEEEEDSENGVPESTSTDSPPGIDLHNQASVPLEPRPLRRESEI
KCNK3 inh: human KCNK3 channel inhibition, primary screen; O14649; CHO-KCNK3 thallium flux, FluxOR fluorescence; hits give low values; B-score at 10 µM; 0.84% of 340,000 active; AID 602410;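 active = B-score under library mean minus 4 SD, starting fluorescence ratio at most library mean plus 5 SD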;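 note: more negative B-score means stronger inhibition of thallium flux through KCNK3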
KCNQ1 pot: human KCNQ1 channel potentiation or activation. P51787. CHO-K1 KCNQ1, thallium flux FluxOR fluorescence; hits give high values. B-score at 10 µM. 0.35% of 310,000 active;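 active = fluorescence ratio B-score, a plate-corrected score, at least three library SD, with initial intensity B-score within 5 SD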
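Assay system: stable KCNQ1 CHO-K1 line; medium: assay buffer, equal DMSO in all wells; timing: 90 min dye loading and 20 min compound exposure, both at room temperature; technique: kinetic FluxOR thallium fluorescence, 10-s 1-Hz baseline, 110-s post-stimulus read; read-out basis: B score of baseline-normalized fluorescence ratio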
KCNQ1 block: blocks the human KCNQ1 potassium channel. 1.3% of 310,000 active. P51787. CHO-K1 KCNQ1, FluxOR thallium flux fluorescence; hits give high values. AID 2642. B-score at 10 µM;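 active = compounds whose thallium flux B-score, printed positive for inhibition, exceeds three library SD while starting fluorescence stays within three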;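 note: channel opened by potassium depolarization with thallium stimulus after 20 min compound exposure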
hERG rescue: compounds protecting human hERG from proarrhythmic drug block. Q12809. CHO-hERG, FluxOR thallium flux, dofetilide IC70 present. activation (rescue from dofetilide block), less the hit threshold, % at 10 µM. 0.51% of 310,000 active;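 active = activation above the mean of controls blocked by dofetilide plus 5 SD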;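 note: thallium influx through hERG after potassium depolarization seen as dye fluorescence rise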
KCNK9 block: inhibitors of human KCNK9 two-pore domain potassium channel. B-score at 10 µM. Q9NPC2. HEK293 KCNK9, FluxOR thallium flux fluorescence; hits give low values. 1.2% of 310,000 active. AID 488922;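 active = ratio B-score over 3 SD below the library mean, with starting fluorescence within 5 SD of its mean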;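 note: negative B-score means less thallium flux so channel inhibition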
KCNK3 inh conf: confirmation of human KCNK3 two-pore domain potassium channel inhibitors; shares compounds with KCNK3 inh; CHO-KCNK3 thallium flux, FluxOR fluorescence; 0% buffer, 100% carvedilol maximal block; ratio percent of control, % at 10 µM; 99% of 2,400 active;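 active = ratio percent of control, averaged over triplicates, above buffer control mean plus 5 SD, cut at about 64% in these data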;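 note: ratio is the fluorescence rise from min to max over baseline after thallium stimulus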
KCNK3 noninduced: KCNK3 inhibitor counter-screen hit in non-induced cells; shares compounds with KCNK3 inh; non-induced KCNK3 parental cells, FluxOR thallium flux; hits give low values; thallium flux ratio (lower = more inhibition) at 10 µM; 40% of 2,400 active;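 active = thallium flux ratio, averaged over three wells, more than 5 SD below the buffer control mean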;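 note: host cells are CHO cells without KCNK3 induction; ratio is peak minus trough fluorescence over baseline then normalized to buffer controls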
* marks the source's active call; other numbers are inactive results.

Screening O=C(OCCNc1nc(-c2ccccc2)nc2ccccc12)c1ccncc1 returned Kir21 inh -0.82, KCNK3 inh inactive, KCNQ1 pot inactive, KCNQ1 block inactive, hERG rescue -8, KCNK9 block -7.3*, KCNK3 inh conf 124* and KCNK3 noninduced 0.16*.
CC(=NNC(=O)c1ccc(NS(=O)(=O)c2ccc(Br)cc2)cc1)c1cccnc1 was read as KCNK3 inh inactive.
`CCOc1ccc(C(=O)c2cnc3ccccc3c2N2CCN(CC)CC2)cc1` gave Kir21 inh -1.1, KCNK3 inh inactive, KCNQ1 pot inactive, KCNQ1 block inactive, hERG rescue -16 and KCNK9 block inactive.
CCN1C(=O)C(CC(=O)Nc2ccc(OC)cc2)N(CCc2ccc(F)cc2)C1=S (stereo unspecified) was read as Kir21 inh 0.14, KCNK3 inh -9*, KCNQ1 pot inactive, KCNQ1 block inactive, hERG rescue -31, KCNK9 block inactive, KCNK3 inh conf 116* and KCNK3 noninduced inactive.
`COc1ccc(-n2c(Cc3ccccc3)nnc2SCC(=O)N2CCCc3ccccc32)cc1` gave Kir21 inh -2.9, KCNK3 inh -12*, KCNQ1 pot inactive, KCNQ1 block inactive, hERG rescue -3, KCNK9 block inactive, KCNK3 inh conf 87* and KCNK3 noninduced inactive.
Screening CCCCN=C1CC(C)(C)CC(=O)/C1=C(/O)CCC returned Kir21 inh -0.33, KCNK3 inh -11*, KCNQ1 pot inactive, KCNQ1 block inactive, hERG rescue -10, KCNK9 block inactive, KCNK3 inh conf 100* and KCNK3 noninduced inactive.
Screening COCc1cc(C)nc(SCc2ccc(Cl)cc2)c1C#N returned Kir21 inh 0.43, KCNK3 inh -11*, KCNQ1 pot inactive, KCNQ1 block inactive, hERG rescue -6, KCNK9 block inactive, KCNK3 inh conf 96* and KCNK3 noninduced 0.15*.
Screening CCc1nc(Nc2cc(OC)ccc2OC)c2oc3ccccc3c2n1 returned Kir21 inh 1.9, KCNK3 inh inactive, KCNQ1 pot inactive, KCNQ1 block inactive, hERG rescue -1 and KCNK9 block inactive.
`Cc1ccc(NC(=O)CN2C(=O)S/C(=C/c3ccc(-c4cccc(C(=O)O)c4)o3)C2=O)cc1` gave KCNK3 inh inactive.
Screening COc1ccc(CN(C)C(=O)CCN2C(=O)c3ccccc3C2=O)c(OC)c1OC returned Kir21 inh 1.3, KCNK3 inh inactive, KCNQ1 pot inactive, KCNQ1 block inactive, hERG rescue -1 and KCNK9 block inactive.
`O=C(CSc1ccc(Cl)cc1Cl)N1CCC(c2nc3ccccc3s2)CC1` gave Kir21 inh -1.3, KCNK3 inh -15*, KCNQ1 pot inactive, KCNQ1 block inactive, hERG rescue -7, KCNK9 block inactive, KCNK3 inh conf 124* and KCNK3 noninduced inactive.
For N#C/C(=C\c1c(N2CCN(Cc3ccccc3)CC2)nc2ccccn2c1=O)S(=O)(=O)c1ccccc1 the results were Kir21 inh -0.17, KCNK3 inh -9*, KCNQ1 pot inactive, KCNQ1 block inactive, hERG rescue -10, KCNK9 block inactive, KCNK3 inh conf 103* and KCNK3 noninduced inactive.
O=C(Nc1nc2c(F)cccc2s1)c1ccco1 was read as Kir21 inh -0.93, KCNK3 inh inactive, KCNQ1 pot inactive, KCNQ1 block inactive, hERG rescue -7 and KCNK9 block inactive.
`O=C(c1ccc(-c2ccccc2)cc1)C1CCCN(Cc2ccncc2)C1` (stereo unspecified) gave Kir21 inh 0.02, KCNK3 inh -10*, KCNQ1 pot inactive, KCNQ1 block inactive, hERG rescue -24, KCNK9 block inactive, KCNK3 inh conf 129* and KCNK3 noninduced inactive.
For Cc1cccc(-n2c(SCc3ccc([N+](=O)[O-])cc3)nnc2-c2c[nH]c3ccccc23)c1 the results were Kir21 inh -0.27, KCNK3 inh -11*, KCNQ1 pot inactive, KCNQ1 block inactive, hERG rescue -18, KCNK9 block inactive, KCNK3 inh conf 108* and KCNK3 noninduced 0.15*.
`CCc1ccc2[nH]c(=O)c(CN(Cc3ccc4c(c3)OCO4)Cc3nnnn3C3CCCC3)cc2c1` gave Kir21 inh -0.83, KCNK3 inh -8.7*, KCNQ1 pot inactive, KCNQ1 block inactive, hERG rescue -4, KCNK9 block inactive, KCNK3 inh conf 128* and KCNK3 noninduced 0.13*.
For Cc1cc(C)cc(NC(=O)c2cccc3c2C(=O)N(C2CCCCC2)C3)c1 the results were Kir21 inh 1.9, KCNK3 inh -9.3*, KCNQ1 pot inactive, KCNQ1 block inactive, hERG rescue -7, KCNK9 block inactive, KCNK3 inh conf 107* and KCNK3 noninduced inactive.
Screening COc1cc2ccccc2cc1C(=O)OCc1nc2ccsc2c(=O)[nH]1 returned KCNK3 inh inactive.
CCc1ccccc1Nc1ncnc2ccccc12 was read as Kir21 inh -2.4, KCNK3 inh inactive, KCNQ1 pot inactive, KCNQ1 block inactive, hERG rescue -1 and KCNK9 block inactive.
Screening Cc1cccc(NC(=O)CSc2nc3[nH]c(=O)cc(O)c3s2)c1 returned KCNK3 inh inactive.
For COc1cc(C(=O)NCC(=O)N/N=C/c2ccc(-c3ccc([N+](=O)[O-])cc3)o2)cc(OC)c1OC the results were Kir21 inh -0.88, KCNK3 inh -10*, KCNQ1 pot inactive, KCNQ1 block inactive, hERG rescue -14, KCNK9 block inactive, KCNK3 inh conf 95* and KCNK3 noninduced inactive.
`CCC(=O)c1ccccc1OCCN1C(=O)NC(C)(C)C1=O` gave Kir21 inh -1.4, KCNK3 inh inactive, KCNQ1 pot inactive, KCNQ1 block inactive, hERG rescue -10 and KCNK9 block inactive.
`N#Cc1nc(COc2ccccc2)oc1N1CCCCCC1` gave Kir21 inh 0.06, KCNK3 inh inactive, KCNQ1 pot inactive, KCNQ1 block inactive, hERG rescue -15 and KCNK9 block inactive.
For O=C(O)c1ccccc1-c1nc2ccccc2[nH]1 the results were Kir21 inh -0.05, KCNK3 inh inactive, KCNQ1 pot inactive, KCNQ1 block inactive, hERG rescue -3 and KCNK9 block inactive.
